Test results: ChEMBL document CHEMBL1932953, “New anthranilic acid based antagonists with high affinity and selectivity for the human cholecystokinin receptor 1 (hCCK1-R)” (J Med Chem, 2011)
The source made the active and inactive calls. No cut-off for these calls is given here.

What was measured:
[1] = Apparent selectivity index, ratio of IC50 for CCK2 receptor in Hartley guinea pig cerebral cortex to IC50 for CCK1 receptor in Sprague-Dawley rat pancreatic acini; assay type: tissue-based
[2] = biological target: T1, Cholecystokinin receptor type A (Homo sapiens, UniProt P32238); experiment: Displacement of [125I]BH-(Thr,-Nle)-CCK-9 from human CCK1 receptor expressed in COS-7 cells after 60 mins by gamma counting; assay type: cell-based
T1 sequence (P32238 whole entry): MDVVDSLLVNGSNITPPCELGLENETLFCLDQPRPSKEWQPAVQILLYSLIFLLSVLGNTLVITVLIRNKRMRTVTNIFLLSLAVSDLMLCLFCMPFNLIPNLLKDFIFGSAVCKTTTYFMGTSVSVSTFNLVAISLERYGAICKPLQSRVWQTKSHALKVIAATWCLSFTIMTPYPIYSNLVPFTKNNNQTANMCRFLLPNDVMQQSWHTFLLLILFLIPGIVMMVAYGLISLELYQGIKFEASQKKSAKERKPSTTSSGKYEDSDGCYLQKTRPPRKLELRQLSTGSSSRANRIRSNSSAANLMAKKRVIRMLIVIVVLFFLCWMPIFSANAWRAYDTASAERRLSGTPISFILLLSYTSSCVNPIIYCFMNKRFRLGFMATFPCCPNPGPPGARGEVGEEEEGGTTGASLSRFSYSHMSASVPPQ

Homo sapiens = species: Homo sapiens; experiment: Apparent selectivity index, ratio of Ki for human CCK2 receptor to Ki for human CCK1 receptor
[3] = Displacement of [125I]-BH-CCK8 from CCK2 receptor in Hartley guinea pig cerebral cortex after 120 hrs by gamma-counting; assay type: tissue-based, Cavia porcellus; settings: in the assay text read “after 120 mins” for “after 120 hrs”; read-out: IC50
Outline: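 Cortical membranes (0.5 mg protein/ml) are incubated with 25 pM [125I]BH-CCK-8 for 120 min at 25 °C. The buffer is 10 mM Hepes, 118 mM NaCl, 4.7 mM KCl, 5 mM MgCl2, 1 mM EGTA, pH 6.5, with 0.2 mg/mL bacitracin. Samples are vacuum-filtered on GF/B and gamma-counted, with nonspecific binding defined with 1 μM CCK-8. IC50 comes from curve fitting, or ISB% is taken at the top concentration tested.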

[4] = biological target: T2, Gastrin/cholecystokinin type B receptor (Homo sapiens, UniProt P32239); experiment: Displacement of [125I]BH-(Thr,-Nle)-CCK-9 from human CCK2 receptor expressed in COS-7 cells after 60 mins by gamma counting; assay type: cell-based
T2 sequence (P32239 whole entry): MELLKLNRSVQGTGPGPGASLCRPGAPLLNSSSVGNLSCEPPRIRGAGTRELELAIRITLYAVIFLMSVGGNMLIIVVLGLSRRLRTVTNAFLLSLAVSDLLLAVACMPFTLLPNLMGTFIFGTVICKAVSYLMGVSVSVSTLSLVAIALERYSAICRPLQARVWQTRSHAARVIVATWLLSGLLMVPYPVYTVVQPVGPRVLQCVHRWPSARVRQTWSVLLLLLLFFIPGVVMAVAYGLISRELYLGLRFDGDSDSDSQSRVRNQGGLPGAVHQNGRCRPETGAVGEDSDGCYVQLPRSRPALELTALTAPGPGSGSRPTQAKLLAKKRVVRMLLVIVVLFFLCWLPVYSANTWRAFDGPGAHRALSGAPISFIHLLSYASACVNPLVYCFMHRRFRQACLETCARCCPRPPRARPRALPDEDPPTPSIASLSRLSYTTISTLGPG

[5] = biological target: T3, Cholecystokinin receptor type A (Rattus norvegicus) (UniProt P30551); experiment: Displacement of [125I]-BH-CCK8 from CCK1 receptor in Sprague-Dawley rat pancreatic acini at 10 uM after 120 hrs by gamma-counting; settings: in the assay text read “after 30 mins” for “after 120 hrs”
T3 sequence (whole entry): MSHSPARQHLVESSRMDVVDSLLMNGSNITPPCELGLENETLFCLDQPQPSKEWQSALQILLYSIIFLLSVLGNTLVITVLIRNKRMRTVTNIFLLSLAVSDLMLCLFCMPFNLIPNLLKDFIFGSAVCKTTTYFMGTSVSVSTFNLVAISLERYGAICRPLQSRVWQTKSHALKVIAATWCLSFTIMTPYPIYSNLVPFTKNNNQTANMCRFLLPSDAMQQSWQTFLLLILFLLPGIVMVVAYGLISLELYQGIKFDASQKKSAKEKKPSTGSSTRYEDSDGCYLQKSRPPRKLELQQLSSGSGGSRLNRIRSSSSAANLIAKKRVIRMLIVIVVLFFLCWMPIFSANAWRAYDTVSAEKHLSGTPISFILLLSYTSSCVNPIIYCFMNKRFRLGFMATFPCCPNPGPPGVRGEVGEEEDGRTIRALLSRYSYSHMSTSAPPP
Outline: (§1)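 Rats fasted 18–24 h with free water. Acini isolated by enzymatic digestion are incubated with 25 pM [125I]BH-CCK-8 and competitors at 37 °C for 30 min in a shaking bath. Ice-cold Hepes-Ringer pH 7.4 is added, the tubes are centrifuged 5 min at 12500g, and pellet radioactivity is counted. IC50 comes from curve fitting, or ISB% is taken at the top concentration tested.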

[6] = biological target: T4, Cholecystokinin receptor type A (Rattus norvegicus, UniProt P30551); experiment: Displacement of [125I]-BH-CCK8 from CCK1 receptor in Sprague-Dawley rat pancreatic acini after 120 hrs by gamma-counting; settings: in the assay text read “after 30 mins” for “after 120 hrs”; outline: as §1
T4 sequence (P30551 whole entry): T3 sequence (whole entry)

[7] = Antagonist activity at CCK1 receptor in Hartley guinea pig gall bladder assessed as inhibition of CCK8-induced contraction; assay type: functional, tissue-based, Cavia porcellus
Outline: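 Circular smooth-muscle strips (about 3 mm × 15 mm) in Krebs–Henseleit at 32 °C, gassed 95% O2/5% CO2, resting tension 0.5 g, isometric recording. After 60 min equilibration with washes every 15 min, antagonist or vehicle is given 5 min before a submaximal (70–80%) CCK-8 concentration. Response is % inhibition of contraction, and IC50 comes from the regression line.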

[8] = biological target: T5, Cholecystokinin receptor type A (Homo sapiens) (UniProt P32238); experiment: Antagonist activity at human CCK1 receptor expressed in COS7 cells assessed as inhibition of (Thr,Nle)-CCK9-induced inositol phosphate production using myo-2-[3H]inositol after 60 mins by scintillation counting; assay type: functional, cell-based; settings: COS-7
T5 sequence (whole entry): T1 sequence (P32238 whole entry)
Outline: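 COS-7 cells transiently transfected (DEAE-dextran) with receptor cDNA are labelled overnight with 2 μCi/ml myo-2-[3H]inositol. They are preincubated 30 min in DMEM with 20 mM LiCl at 37 °C, then incubated 60 min at 37 °C in PI buffer pH 7.45 with ligands at various concentrations. Inositol phosphates are separated on Dowex AG 1-X8 formate columns and counted by β scintillation.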

Cavia porcellus = experiment: Inhibition of CCK8-induced gall bladder contraction in iv dosed Hartley guinea pig administered 2 mins before CCK8 challenge; assay type: functional; settings: read-out: ID50 (the source's name)
Outline: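 Male Hartley guinea pigs (400–450 g) are fasted 48 h and anaesthetised with urethane 1.5 g/kg ip. Jugular vein and trachea are cannulated. Test agents are given iv at different doses 2 min before CCK-8 10 ng/kg iv. The read-out is % reduction of contraction area, and […] comes from the regression of inhibition against log dose.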

[9] = biological target: Cholecystokinin receptor type A (Homo sapiens, UniProt P32238, W39A); experiment: Displacement of [3H]-SR-27897 from human CCK1 W39A mutant receptor expressed in COS7 cells after 60 mins […]; assay type: cell-based, COS-7
Outline: (§2)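 Wild-type or mutant receptor cDNA in pRFE-Neo (2 μg/plate) was transiently transfected into COS-7 cells by modified DEAE-dextran, and cells were replated 24 h later. After about 24 h more, cells were incubated 60 min at 37 °C in DMEM with 0.1% BSA, 1.83 nM [3H]SR-27,897 and competitors. Cells were washed in cold PBS with 2% BSA, lysed in 0.1 N NaOH, and counted by scintillation. Values are mean ± SEM, at least three experiments in duplicate.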

[10] = biological target: Cholecystokinin receptor type A (Homo sapiens, UniProt P32238, F107A); experiment: Displacement of [3H]-SR-27897 from human CCK1 F107A mutant receptor expressed in COS7 cells after 60 mins […]; assay type: cell-based, COS-7; outline: as §2
[11] = biological target: Cholecystokinin receptor type A (Homo sapiens, UniProt P32238, R197A); experiment: Displacement of [3H]-SR-27897 from human CCK1 R197A mutant receptor expressed in COS7 cells after 60 mins […]; assay type: cell-based, COS-7; outline: as §2
[12] = biological target: Cholecystokinin receptor type A (Homo sapiens, UniProt P32238, M195A); experiment: Displacement of [3H]-SR-27897 from human CCK1 M195A mutant receptor expressed in COS7 cells after 60 mins […]; assay type: cell-based, COS-7; outline: as §2
[13] = biological target: T1, Cholecystokinin receptor type A; experiment: Displacement of [3H]-SR-27897 from wild type human CCK1 receptor expressed in COS7 cells after 60 mins […]; assay type: cell-based, COS-7; outline: as §2
[14] = biological target: Cholecystokinin receptor type A (Homo sapiens, UniProt P32238, I352A); experiment: Displacement of [3H]-SR-27897 from human CCK1 I352A mutant receptor expressed in COS7 cells after 60 mins […]; assay type: cell-based, COS-7; outline: as §2
[15] = biological target: Cholecystokinin receptor type A (Homo sapiens, UniProt P32238, F330A); experiment: Displacement of [3H]-SR-27897 from human CCK1 F330A mutant receptor expressed in COS7 cells after 60 mins […]; assay type: cell-based, COS-7; outline: as §2
[16] = biological target: T1, Cholecystokinin receptor type A; experiment: Displacement of [125I]-BH-JMV-179 from wild type human CCK1 receptor expressed in COS7 cells after 60 mins by gamma counting; assay type: cell-based, COS-7
Outline: (§3)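 Transiently transfected COS-7 cells (DMEM, 5% FCS, 37 °C, 5% CO2) were given 2 μg/plate pRFE-Neo vector carrying wild-type or mutant receptor cDNA by modified DEAE-dextran, then replated after 24 h. About 24 h later, cells were washed (PBS pH 6.95, 0.1% BSA) and incubated 60 min at 37 °C with 71 pM 125I-BH-(Thr,Nle)CCK-9 ± competitors. After cold washes, cells were lysed in 0.1 N NaOH and gamma-counted.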

[17] = biological target: Cholecystokinin receptor type A (Homo sapiens, UniProt P32238, N333A); experiment: Displacement of [125I]-BH-JMV-179 from human CCK1 receptor N333A mutant expressed in COS7 cells after 60 mins by gamma counting; assay type: cell-based, COS-7; outline: as §3
[18] = biological target: Cholecystokinin receptor type A (Homo sapiens, UniProt P32238, R336A); experiment: Displacement of [3H]-SR-27897 from human CCK1 R336A mutant receptor expressed in COS7 cells after 60 mins […]; assay type: cell-based, COS-7; outline: as §2
Sequence of Cholecystokinin receptor type A (Homo sapiens, UniProt P32238, R336A) (P32238 whole entry R336A): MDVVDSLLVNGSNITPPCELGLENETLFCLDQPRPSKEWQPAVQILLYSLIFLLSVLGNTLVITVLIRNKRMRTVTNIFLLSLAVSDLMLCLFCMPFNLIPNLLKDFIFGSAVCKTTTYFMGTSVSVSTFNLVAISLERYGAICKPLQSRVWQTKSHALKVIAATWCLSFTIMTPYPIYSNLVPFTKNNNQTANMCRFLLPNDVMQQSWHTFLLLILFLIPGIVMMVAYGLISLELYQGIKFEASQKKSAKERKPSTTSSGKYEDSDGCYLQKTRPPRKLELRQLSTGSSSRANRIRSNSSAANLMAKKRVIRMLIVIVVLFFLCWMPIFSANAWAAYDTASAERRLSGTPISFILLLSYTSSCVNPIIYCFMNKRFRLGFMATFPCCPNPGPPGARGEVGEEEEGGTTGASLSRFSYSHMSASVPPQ

Sequence of Cholecystokinin receptor type A (Homo sapiens, UniProt P32238, F330A) (P32238 whole entry F330A): as the sequence (P32238 whole entry R336A) above, with F330A, A336R counted along it
Sequence of Cholecystokinin receptor type A (Homo sapiens, UniProt P32238, R197A) (P32238 whole entry R197A): as the sequence (P32238 whole entry R336A) above, with R197A, A336R counted along it
Sequence of Cholecystokinin receptor type A (Homo sapiens, UniProt P32238, M195A) (P32238 whole entry M195A): as the sequence (P32238 whole entry R336A) above, with M195A, A336R counted along it
Sequence of Cholecystokinin receptor type A (Homo sapiens, UniProt P32238, F107A) (P32238 whole entry F107A): as the sequence (P32238 whole entry R336A) above, with F107A, A336R counted along it
Sequence of Cholecystokinin receptor type A (Homo sapiens, UniProt P32238, I352A) (P32238 whole entry I352A): as the sequence (P32238 whole entry R336A) above, with A336R, I352A counted along it
Sequence of Cholecystokinin receptor type A (Homo sapiens, UniProt P32238, W39A) (P32238 whole entry W39A): as the sequence (P32238 whole entry R336A) above, with W39A, A336R counted along it
Sequence of Cholecystokinin receptor type A (Homo sapiens, UniProt P32238, N333A) (P32238 whole entry N333A): as the sequence (P32238 whole entry R336A) above, with N333A, A336R counted along it

Row | Ratio IC50 [1] | Ki [2] [nM] | IC50 [3] [nM] | Ki [4] [nM] | IC50 [6] [nM] | IC50 [7] [nM] | inhibition [8] | SMILES | other results
1 | 83 | 59.8 | 16400 | 22000 |  |  |  | O=C(Nc1ccccc1C(=O)NC(Cc1ccccc1)C(=O)O)c1cc2ccccc2[nH]1 (racemic) | Ratio Ki (Homo sapiens): 368
2 |  |  |  |  |  |  |  | O=C(Nc1ccccc1C(=O)NC(CCCCc1ccccc1)C(=O)O)c1cc2ccccc2[nH]1 (racemic) | inhibition [5]: 39%
3 |  | 973 | 7900 | 1000 | 313 | 420 | Active | O=C(Nc1ccccc1C(=O)N[C@@H](CCc1ccccc1)C(=O)O)c1cc2ccccc2[nH]1 | 
4 | 6 |  | 600 |  | 107 |  |  | O=C(Nc1ccccc1C(=O)NC(CCCc1ccccc1)C(=O)O)c1cc2ccccc2[nH]1 (racemic) | 
5 | 8 |  | 6200 |  | 717 |  |  | O=C(Nc1ccccc1NC(=O)C(CCc1ccccc1)C(=O)O)c1cc2ccccc2[nH]1 (racemic) | 
6 |  | 2.3 | 3800 | 1000 | 9.5 | 43.9 | Active | O=C(Nc1ccccc1C(=O)N[C@H](CCc1ccccc1)C(=O)O)c1cc2ccccc2[nH]1 | ED50 (Cavia porcellus): 0.35 µmol/kg; Ki [9]: 3.7 nM; Ki [10]: 3.8 nM; Ki [11]: 19.6 nM; Ki [12]: 7.6 nM; Ki [13]: 5.8 nM; Ki [14]: 39.1 nM; Ki [15]: 4.9 nM; Ki [16]: 0.32 nM; Ki [17]: 5 nM; Ki [18]: 522 nM
